In ChEMBL document CHEMBL5696442, “Discovery of type II inhibitors of TGFβ-activated kinase 1 (TAK1) and mitogen-activated protein kinase kinase kinase kinase 2 (MAP4K2)” (J Med Chem, 2015):

Assays:
[1] = target: Mitogen-activated protein kinase 14 (Homo sapiens, UniProt Q16539); test: Inhibition of p38 alpha Lys2 labeling site in human Huh-7 cell lysate at 1 uM by KiNativ Profiling analysis relative to control; assay type: subcellular
[2] = target: T1, Mitogen-activated protein kinase kinase kinase 7 (Homo sapiens) (UniProt O43318); test: Inhibition of TAK1 Lys2 labeling site in human Huh-7 cell lysate at 1 uM by KiNativ Profiling analysis relative to control; assay type: subcellular
T1 sequence (whole entry): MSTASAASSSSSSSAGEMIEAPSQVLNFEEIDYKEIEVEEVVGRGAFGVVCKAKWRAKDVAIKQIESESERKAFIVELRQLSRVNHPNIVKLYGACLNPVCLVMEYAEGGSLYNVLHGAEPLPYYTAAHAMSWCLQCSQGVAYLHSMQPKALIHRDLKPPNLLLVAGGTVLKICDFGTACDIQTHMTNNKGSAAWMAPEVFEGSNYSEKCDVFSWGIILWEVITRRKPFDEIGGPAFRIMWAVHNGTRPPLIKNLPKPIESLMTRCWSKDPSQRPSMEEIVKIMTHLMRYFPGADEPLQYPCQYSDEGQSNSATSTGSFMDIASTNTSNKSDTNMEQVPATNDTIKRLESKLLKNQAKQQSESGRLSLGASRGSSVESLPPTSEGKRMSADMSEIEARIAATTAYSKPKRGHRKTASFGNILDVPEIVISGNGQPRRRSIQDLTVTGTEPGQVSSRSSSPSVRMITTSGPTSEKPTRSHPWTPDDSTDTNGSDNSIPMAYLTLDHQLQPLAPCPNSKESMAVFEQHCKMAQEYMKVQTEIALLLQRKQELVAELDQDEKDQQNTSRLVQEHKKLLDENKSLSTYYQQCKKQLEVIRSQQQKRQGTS

[3] = target: Calcium/calmodulin-dependent protein kinase type 1 (Homo sapiens) (UniProt Q14012); test: Inhibition of CAMK1 alpha Lys1 labeling site in human Huh-7 cell lysate at 1 uM by KiNativ Profiling analysis relative to control; assay type: subcellular
[4] = target: RAC-gamma serine/threonine-protein kinase (Homo sapiens) (UniProt Q9Y243); test: Inhibition of AKT3 ATP Loop labeling site in human A-375 cells at 0.5 uM by KiNativ Profiling analysis relative to control; assay type: cell-based
Outline: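 Live A375 melanoma cells were treated with compound at 5 or 0.5 μM, then lysed. The lysates were labeled with a lysine-reactive ATP or ADP-biotin probe. Kinase protection from probe labeling was measured by KiNativ.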

[5] = target: Cyclin-dependent kinase 2 (Homo sapiens) (UniProt P24941); test: Inhibition of CDK2 Lys2 labeling site in human A-375 cells at 0.5 uM by KiNativ Profiling analysis relative to control; assay type: cell-based
Outline: (§1)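 Live A375 melanoma cells were treated with compound at 5 or 0.5 μM. The cells were then lysed, and the lysates were labeled with a lysine-reactive ATP or ADP-biotin acyl probe (KiNativ). Inhibition is the compound's protection of each kinase labeling-site peptide from probe labeling, relative to untreated control.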

[6] = target: Misshapen-like kinase 1 (Homo sapiens) (UniProt Q8N4C8); test: Inhibition of ZC3/MINK Lys2 labeling site in human A-375 cells at 0.05 uM by KiNativ Profiling analysis relative to control; assay type: cell-based
[7] = target: T2, Kinase suppressor of Ras 1 (Homo sapiens) (UniProt Q8IVT5); test: Inhibition of KSR1 ACT labeling site harbouring SKNVFYDNGK in human A-375 cells at 0.5 uM by KiNativ Profiling analysis relative to control; assay type: cell-based
T2 sequence (whole entry): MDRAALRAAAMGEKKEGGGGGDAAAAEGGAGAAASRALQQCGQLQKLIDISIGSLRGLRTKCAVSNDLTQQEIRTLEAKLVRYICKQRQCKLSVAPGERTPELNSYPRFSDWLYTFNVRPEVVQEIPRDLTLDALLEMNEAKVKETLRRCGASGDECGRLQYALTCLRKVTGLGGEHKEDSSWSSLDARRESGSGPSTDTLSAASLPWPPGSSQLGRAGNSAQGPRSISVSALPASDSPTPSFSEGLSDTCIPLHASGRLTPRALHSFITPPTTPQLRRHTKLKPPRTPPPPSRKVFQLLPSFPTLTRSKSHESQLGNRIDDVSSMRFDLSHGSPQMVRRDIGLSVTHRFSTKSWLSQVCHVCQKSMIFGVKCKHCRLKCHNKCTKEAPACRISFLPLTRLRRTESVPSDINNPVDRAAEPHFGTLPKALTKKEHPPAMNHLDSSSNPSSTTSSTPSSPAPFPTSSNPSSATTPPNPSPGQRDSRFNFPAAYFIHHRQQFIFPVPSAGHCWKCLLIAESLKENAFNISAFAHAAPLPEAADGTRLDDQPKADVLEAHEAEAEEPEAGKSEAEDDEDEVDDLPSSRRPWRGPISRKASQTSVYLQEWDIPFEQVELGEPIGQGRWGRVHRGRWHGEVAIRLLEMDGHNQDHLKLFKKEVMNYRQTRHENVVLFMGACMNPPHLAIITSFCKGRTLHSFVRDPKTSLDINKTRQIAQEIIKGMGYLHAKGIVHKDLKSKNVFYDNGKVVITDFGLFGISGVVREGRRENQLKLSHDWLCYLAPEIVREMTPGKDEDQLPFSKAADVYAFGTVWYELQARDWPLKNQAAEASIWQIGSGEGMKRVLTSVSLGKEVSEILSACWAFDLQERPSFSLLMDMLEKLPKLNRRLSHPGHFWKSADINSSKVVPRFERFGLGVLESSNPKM

[8] = target: MAP/microtubule affinity-regulating kinase 3 (Homo sapiens) (UniProt P27448); test: Inhibition of MARK3 Lys2 labeling site in human A-375 cells at 0.05 uM by KiNativ Profiling analysis relative to control; assay type: cell-based
[9] = target: Serine/threonine-protein kinase PLK1 (Homo sapiens) (UniProt P53350); test: Inhibition of PLK1 Lys1 labeling site in human A-375 cells at 5 uM by KiNativ Profiling analysis relative to control; assay type: cell-based
[10] = target: Cyclin-dependent kinase 18 (Homo sapiens) (UniProt Q07002); test: Inhibition of PCTAIRE3 Lys1 labeling site harbouringSKLTENLVALKEIR in human A-375 cells at 5 uM by KiNativ Profiling analysis relative to control; assay type: cell-based
Outline: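 Live A375 melanoma cells were treated with compound at 5 or 0.5 μM, then lysed. Lysates were labeled with a lysine-reactive ATP or ADP-biotin probe. Read-out was the compound's protection of kinase labeling sites from probe labeling (KiNativ).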

[11] = target: Cyclin-dependent kinase 1 (Homo sapiens) (UniProt P06493); test: Inhibition of CDC2 Lys2 labeling site harbouring VLHRDLKPQNLLIDDKGTIK in human A-375 cells at 5 uM by KiNativ Profiling analysis relative to control; assay type: cell-based; outline: as §1
Chain of Cyclin-dependent kinase 1 (Homo sapiens) (P06493 whole entry, looked up): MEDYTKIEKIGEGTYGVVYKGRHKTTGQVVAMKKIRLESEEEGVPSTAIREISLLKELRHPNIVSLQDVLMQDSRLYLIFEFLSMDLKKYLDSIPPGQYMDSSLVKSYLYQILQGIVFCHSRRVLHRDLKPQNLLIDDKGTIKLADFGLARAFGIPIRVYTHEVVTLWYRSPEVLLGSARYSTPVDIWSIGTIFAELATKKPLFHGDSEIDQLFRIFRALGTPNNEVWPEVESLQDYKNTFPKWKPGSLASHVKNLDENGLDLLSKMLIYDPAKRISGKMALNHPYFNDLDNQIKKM

Chain of Misshapen-like kinase 1 (Homo sapiens) (Q8N4C8 whole entry, looked up): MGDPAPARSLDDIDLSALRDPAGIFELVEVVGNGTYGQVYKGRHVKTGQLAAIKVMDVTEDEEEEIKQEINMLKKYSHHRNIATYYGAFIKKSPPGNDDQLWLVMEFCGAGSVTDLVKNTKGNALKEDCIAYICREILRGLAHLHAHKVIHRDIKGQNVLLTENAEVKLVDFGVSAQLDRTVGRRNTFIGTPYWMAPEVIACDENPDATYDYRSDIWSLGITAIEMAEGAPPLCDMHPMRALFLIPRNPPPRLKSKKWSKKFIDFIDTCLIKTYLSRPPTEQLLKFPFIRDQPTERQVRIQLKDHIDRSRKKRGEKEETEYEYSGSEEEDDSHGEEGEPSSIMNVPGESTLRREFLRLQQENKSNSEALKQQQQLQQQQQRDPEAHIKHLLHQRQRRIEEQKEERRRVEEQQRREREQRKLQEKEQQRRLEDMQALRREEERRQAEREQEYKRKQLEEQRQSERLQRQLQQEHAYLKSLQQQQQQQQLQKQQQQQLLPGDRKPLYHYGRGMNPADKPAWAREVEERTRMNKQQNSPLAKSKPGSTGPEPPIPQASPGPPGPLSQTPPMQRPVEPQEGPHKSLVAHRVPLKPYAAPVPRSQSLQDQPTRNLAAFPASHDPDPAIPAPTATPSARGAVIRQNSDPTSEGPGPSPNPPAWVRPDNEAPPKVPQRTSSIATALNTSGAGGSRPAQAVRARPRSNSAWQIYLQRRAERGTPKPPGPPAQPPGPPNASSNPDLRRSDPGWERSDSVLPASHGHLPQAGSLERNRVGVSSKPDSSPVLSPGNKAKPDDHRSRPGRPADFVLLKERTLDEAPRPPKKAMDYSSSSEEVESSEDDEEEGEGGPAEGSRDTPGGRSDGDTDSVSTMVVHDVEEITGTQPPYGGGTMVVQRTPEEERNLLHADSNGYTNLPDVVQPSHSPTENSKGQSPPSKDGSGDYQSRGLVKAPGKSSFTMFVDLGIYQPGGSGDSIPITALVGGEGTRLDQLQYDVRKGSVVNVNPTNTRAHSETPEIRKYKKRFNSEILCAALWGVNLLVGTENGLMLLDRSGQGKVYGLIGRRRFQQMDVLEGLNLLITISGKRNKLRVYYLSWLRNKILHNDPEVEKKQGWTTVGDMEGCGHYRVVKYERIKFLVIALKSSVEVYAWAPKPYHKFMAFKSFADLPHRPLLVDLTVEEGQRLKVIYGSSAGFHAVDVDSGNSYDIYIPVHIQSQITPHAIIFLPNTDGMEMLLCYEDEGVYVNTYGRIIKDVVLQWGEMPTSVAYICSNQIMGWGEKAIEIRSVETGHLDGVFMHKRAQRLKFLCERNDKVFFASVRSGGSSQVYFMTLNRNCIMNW
Chain of Cyclin-dependent kinase 18 (Homo sapiens) (Q07002 whole entry): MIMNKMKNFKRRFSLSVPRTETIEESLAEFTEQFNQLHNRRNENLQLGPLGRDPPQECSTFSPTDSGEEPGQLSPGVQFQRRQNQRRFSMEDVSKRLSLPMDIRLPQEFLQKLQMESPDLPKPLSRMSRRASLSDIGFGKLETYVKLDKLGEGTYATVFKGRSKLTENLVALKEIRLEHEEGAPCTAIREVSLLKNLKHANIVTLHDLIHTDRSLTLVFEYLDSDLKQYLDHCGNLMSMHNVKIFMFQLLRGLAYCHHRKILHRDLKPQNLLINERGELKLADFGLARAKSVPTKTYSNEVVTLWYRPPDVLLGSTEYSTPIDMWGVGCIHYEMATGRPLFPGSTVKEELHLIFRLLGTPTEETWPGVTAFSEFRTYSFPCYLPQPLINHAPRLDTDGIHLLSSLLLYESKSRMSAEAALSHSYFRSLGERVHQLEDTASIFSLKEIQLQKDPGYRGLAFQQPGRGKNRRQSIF
Chain of Serine/threonine-protein kinase PLK1 (Homo sapiens) (P53350 whole entry): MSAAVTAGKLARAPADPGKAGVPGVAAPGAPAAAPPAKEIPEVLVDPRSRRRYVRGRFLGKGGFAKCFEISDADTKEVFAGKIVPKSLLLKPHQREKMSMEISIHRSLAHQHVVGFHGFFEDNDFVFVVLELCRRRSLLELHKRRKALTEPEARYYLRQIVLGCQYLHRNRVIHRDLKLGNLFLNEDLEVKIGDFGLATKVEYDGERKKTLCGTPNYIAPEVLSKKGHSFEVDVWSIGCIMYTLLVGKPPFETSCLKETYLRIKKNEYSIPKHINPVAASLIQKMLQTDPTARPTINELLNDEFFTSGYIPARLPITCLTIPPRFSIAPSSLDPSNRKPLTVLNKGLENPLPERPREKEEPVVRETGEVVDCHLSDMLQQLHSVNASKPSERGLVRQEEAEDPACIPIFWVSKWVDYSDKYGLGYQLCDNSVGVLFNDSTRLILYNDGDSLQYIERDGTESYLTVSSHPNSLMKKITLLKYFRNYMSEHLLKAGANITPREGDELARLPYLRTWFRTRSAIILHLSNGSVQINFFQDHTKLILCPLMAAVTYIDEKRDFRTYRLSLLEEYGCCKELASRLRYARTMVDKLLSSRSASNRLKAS
Chain of Calcium/calmodulin-dependent protein kinase type 1 (Homo sapiens) (Q14012 whole entry, looked up): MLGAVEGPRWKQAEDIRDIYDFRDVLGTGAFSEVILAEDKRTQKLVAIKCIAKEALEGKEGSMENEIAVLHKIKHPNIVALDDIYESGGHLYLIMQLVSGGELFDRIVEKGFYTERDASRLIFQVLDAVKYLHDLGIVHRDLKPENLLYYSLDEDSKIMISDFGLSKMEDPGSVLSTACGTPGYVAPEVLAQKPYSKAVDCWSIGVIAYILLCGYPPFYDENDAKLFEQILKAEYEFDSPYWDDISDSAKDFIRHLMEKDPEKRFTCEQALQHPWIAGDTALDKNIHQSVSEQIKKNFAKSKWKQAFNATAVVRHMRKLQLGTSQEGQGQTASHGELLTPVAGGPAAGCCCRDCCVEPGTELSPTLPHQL
Chain of RAC-gamma serine/threonine-protein kinase (Homo sapiens) (Q9Y243 whole entry): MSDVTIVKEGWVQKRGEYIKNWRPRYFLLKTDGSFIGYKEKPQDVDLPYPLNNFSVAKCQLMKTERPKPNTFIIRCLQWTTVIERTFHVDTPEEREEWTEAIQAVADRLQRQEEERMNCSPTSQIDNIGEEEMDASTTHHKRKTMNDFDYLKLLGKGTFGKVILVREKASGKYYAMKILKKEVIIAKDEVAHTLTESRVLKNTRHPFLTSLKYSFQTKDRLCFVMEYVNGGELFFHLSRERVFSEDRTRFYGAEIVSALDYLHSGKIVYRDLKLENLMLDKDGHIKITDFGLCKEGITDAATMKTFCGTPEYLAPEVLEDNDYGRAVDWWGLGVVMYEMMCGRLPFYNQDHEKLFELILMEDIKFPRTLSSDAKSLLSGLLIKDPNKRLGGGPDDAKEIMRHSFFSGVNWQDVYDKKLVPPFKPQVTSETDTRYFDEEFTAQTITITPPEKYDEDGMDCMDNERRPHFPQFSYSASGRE
Chain of MAP/microtubule affinity-regulating kinase 3 (Homo sapiens) (P27448 whole entry, looked up): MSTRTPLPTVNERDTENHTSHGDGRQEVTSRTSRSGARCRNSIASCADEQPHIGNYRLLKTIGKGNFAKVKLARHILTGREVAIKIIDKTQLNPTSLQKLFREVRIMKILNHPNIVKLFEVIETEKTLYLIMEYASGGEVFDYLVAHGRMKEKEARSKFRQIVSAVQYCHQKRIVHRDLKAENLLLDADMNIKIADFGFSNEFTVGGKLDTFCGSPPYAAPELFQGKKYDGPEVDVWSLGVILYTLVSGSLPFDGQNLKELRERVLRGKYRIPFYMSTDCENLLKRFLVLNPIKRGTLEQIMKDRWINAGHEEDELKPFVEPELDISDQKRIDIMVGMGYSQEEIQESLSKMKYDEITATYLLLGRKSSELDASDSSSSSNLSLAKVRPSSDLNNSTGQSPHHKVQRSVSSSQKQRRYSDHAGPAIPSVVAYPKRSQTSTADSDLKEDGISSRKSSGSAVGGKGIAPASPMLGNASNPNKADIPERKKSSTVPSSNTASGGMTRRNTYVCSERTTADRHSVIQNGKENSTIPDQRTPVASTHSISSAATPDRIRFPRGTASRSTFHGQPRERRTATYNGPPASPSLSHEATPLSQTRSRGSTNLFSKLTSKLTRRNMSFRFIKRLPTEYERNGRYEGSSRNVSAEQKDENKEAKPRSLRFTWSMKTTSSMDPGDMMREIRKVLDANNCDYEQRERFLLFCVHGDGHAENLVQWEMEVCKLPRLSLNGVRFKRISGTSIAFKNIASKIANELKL
Chain of Mitogen-activated protein kinase 14 (Q16539 whole entry): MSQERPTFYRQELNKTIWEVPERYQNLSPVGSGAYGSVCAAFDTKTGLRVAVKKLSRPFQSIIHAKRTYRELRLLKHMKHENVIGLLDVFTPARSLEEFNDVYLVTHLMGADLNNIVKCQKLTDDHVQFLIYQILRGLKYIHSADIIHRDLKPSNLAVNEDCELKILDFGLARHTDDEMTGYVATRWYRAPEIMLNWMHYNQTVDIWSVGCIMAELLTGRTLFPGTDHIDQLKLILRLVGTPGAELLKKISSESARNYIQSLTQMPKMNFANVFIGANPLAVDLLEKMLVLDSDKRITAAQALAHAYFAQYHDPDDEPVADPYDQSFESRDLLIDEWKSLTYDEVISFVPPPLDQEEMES

Structure (SMILES) | inhibition [1] | inhibition [2] | inhibition [3] | inhibition [4] | inhibition [5] | inhibition [6] | inhibition [7] | inhibition [8] | inhibition [9] | inhibition [10] | inhibition [11]
CNc1cc(Oc2cc(C(=O)Nc3cc(N4CCN(C)CC4)cc(C(F)(F)F)c3)ccc2C)ncn1 | 30.2% | 7% | 8.8% | – | – | – | – | – | – | – | –
CCN1CCN(Cc2ccc(NC(=O)c3ccc(C)c(/C=C/c4cnc5[nH]ccc5c4OC)c3)cc2C(F)(F)F)CC1 | – | – | – | 25.1% | 19.4% | 19.5% | 16.8% | 11.6% | 5.7% | 24.3% | -3.1%
CNc1cc(Oc2cc(C(=O)Nc3cc(-n4cnc(C)c4)cc(C(F)(F)F)c3)ccc2C)ncn1 | 50.2% | 29.3% | 5% | – | – | – | – | – | – | – | –
CCN1CCN(Cc2ccc(NC(=O)c3ccc(C)c(Oc4ccnc5[nH]ccc45)c3)cc2C(F)(F)F)CC1 | – | – | – | -1.8% | 4.5% | 32.6% | 8.5% | 19.5% | -7.3% | 73.3% | 34.7%
